Experimental data taken from ChEMBL document CHEMBL1127027, “Synthesis and structure-activity relationships of naphthalene-substituted derivatives of the allylamine antimycotic terbinafine” (1993).
Converted amounts (≈) assume the structure as drawn.

What was measured:
[1] = test system: Candida parapsilosis; test: Tested in vitro for minimum inhibitory concentration against Candida parapsilosis 39; format: functional; conditions: Lodderomyces parapsilosis
Outline: (§1)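 Yeasts were tested by tube dilution in malt extract broth (pH 4.8), with DMSO-dissolved compounds serially diluted in the broth. Blastospores came from yeast nitrogen base cultures shaken at 37 °C for about 30 h. After 48 h at 30 °C, MIC was read as the lowest concentration without macroscopic growth.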

[2] = test system: Sporothrix schenckii; test: Tested in vitro for minimum inhibitory concentration against Sporothrix schenck ii; format: functional
Outline: (§2)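 Glass-tube serial dilution in Sabouraud's dextrose broth (pH 6.5), with compounds dissolved in DMSO and diluted in medium. Mycelial inoculum was scraped from 21-day Kimmig agar cultures grown at 30 °C. Incubation was 7 days at 30 °C. MIC was the lowest concentration giving no macroscopically detectable growth.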

[3] = test system: Candida albicans; test: Tested in vitro for minimum inhibitory concentration against Candida albicans 124; format: functional; outline: as §1
[4] = test system: Trichophyton benhamiae; test: Tested in vitro for minimum inhibitory concentration against Trichophyton mentagrophytes; format: functional, Arthroderma benhamiae; outline: as §2
[5] = test system: Aspergillus fumigatus; test: Tested in vitro for minimum inhibitory concentration against Aspergillus fumigatus; format: functional
Outline: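 Broth macrodilution in glass tubes with Sabouraud's dextrose broth (pH 6.5). Compounds were dissolved in DMSO and serially diluted in medium. Inoculum was filamentous fungus harvested by spatula from Kimmig agar cultures grown 21 days at 30 °C. Tubes were incubated 72 h at 30 °C. MIC was the lowest concentration with no macroscopically visible growth.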

[6] = test system: Candida albicans; test: Tested in vitro for minimum inhibitory concentration against Candida albicans 9; format: functional; outline: as §1
[7] = test system: Microsporum canis; test: Tested in vitro for minimum inhibitory concentration against Microsporum canis; format: functional; outline: as §2

Row | SMILES | MIC [1] | MIC [2] | MIC [3] | MIC [4] | MIC [5] | MIC [6] | MIC [7]
1 | Cc1ccc2cccc(CN(C)C/C=C/C#CC(C)(C)C)c2c1 | 0.8 µg/mL (≈ 2.62 µM) | 0.4 µg/mL (≈ 1.31 µM) | 50 µg/mL (≈ 164 µM) | 0.01 µg/mL (≈ 0.0327 µM) | 1.56 µg/mL (≈ 5.11 µM) | 25 µg/mL (≈ 81.8 µM) | 0.05 µg/mL (≈ 0.164 µM)
2 | CN(C/C=C/C#CC(C)(C)C)Cc1cccc2c(Cl)csc12 | 0.1 µg/mL (≈ 0.301 µM) | 0.2 µg/mL (≈ 0.603 µM) | 0.8 µg/mL (≈ 2.41 µM) | 0.0015 µg/mL (≈ 0.00452 µM) | 0.1 µg/mL (≈ 0.301 µM) | 0.4 µg/mL (≈ 1.21 µM) | 0.003 µg/mL (≈ 0.00904 µM)
3 | Cc1cc(CN(C)C/C=C/C#CC(C)(C)C)c2ccccc2c1 | 1.56 µg/mL (≈ 5.11 µM) | 0.2 µg/mL (≈ 0.655 µM) | 50 µg/mL (≈ 164 µM) | 0.01 µg/mL (≈ 0.0327 µM) | 3.13 µg/mL (≈ 10.2 µM) | 50 µg/mL (≈ 164 µM) | 0.02 µg/mL (≈ 0.0655 µM)
4 | CN(C/C=C/C#CC(C)(C)C)Cc1cccc2c(Cl)cccc12 | 0.2 µg/mL (≈ 0.614 µM) | 0.4 µg/mL (≈ 1.23 µM) | 1.56 µg/mL (≈ 4.79 µM) | 0.003 µg/mL (≈ 0.00921 µM) | 0.1 µg/mL (≈ 0.307 µM) | 0.8 µg/mL (≈ 2.45 µM) | 0.006 µg/mL (≈ 0.0184 µM)
5 | CN(C/C=C/C#CC(C)(C)C)Cc1cccc2c(Br)cccc12 | 0.8 µg/mL (≈ 2.16 µM) | 0.1 µg/mL (≈ 0.27 µM) | 3.13 µg/mL (≈ 8.45 µM) | 0.006 µg/mL (≈ 0.0162 µM) | 1.56 µg/mL (≈ 4.21 µM) | 1.56 µg/mL (≈ 4.21 µM) | 0.01 µg/mL (≈ 0.027 µM)
6 | CN(C/C=C/C#CC(C)(C)C)Cc1cccc2ccc(Cl)cc12 | 0.4 µg/mL (≈ 1.23 µM) | 0.4 µg/mL (≈ 1.23 µM) | 12.5 µg/mL (≈ 38.4 µM) | 0.02 µg/mL (≈ 0.0614 µM) | 1.56 µg/mL (≈ 4.79 µM) | 3.13 µg/mL (≈ 9.6 µM) | 0.02 µg/mL (≈ 0.0614 µM)
7 | CN(C/C=C/C#CC(C)(C)C)Cc1cccc2c(C#N)cccc12 | 3.13 µg/mL (≈ 9.89 µM) | 6.25 µg/mL (≈ 19.8 µM) | > 200 µg/mL | 0.2 µg/mL (≈ 0.632 µM) | > 200 µg/mL | > 200 µg/mL | 0.4 µg/mL (≈ 1.26 µM)
8 | CN(C/C=C/C#CC(C)(C)C)Cc1cc(C#N)cc2ccccc12 | 0.4 µg/mL (≈ 1.26 µM) | > 200 µg/mL | > 200 µg/mL | 0.05 µg/mL (≈ 0.158 µM) | > 200 µg/mL | > 200 µg/mL | 0.05 µg/mL (≈ 0.158 µM)
9 | CN(C/C=C/C#CC(C)(C)C)Cc1cccc2c(F)cccc12 | 0.2 µg/mL (≈ 0.646 µM) | 0.2 µg/mL (≈ 0.646 µM) | 3.13 µg/mL (≈ 10.1 µM) | 0.006 µg/mL (≈ 0.0194 µM) | 0.1 µg/mL (≈ 0.323 µM) | 1.56 µg/mL (≈ 5.04 µM) | 0.006 µg/mL (≈ 0.0194 µM)
10 | CN(C/C=C/C#CC(C)(C)C)Cc1cc(F)cc2ccccc12 | 0.2 µg/mL (≈ 0.646 µM) | 0.2 µg/mL (≈ 0.646 µM) | 6.25 µg/mL (≈ 20.2 µM) | 0.006 µg/mL (≈ 0.0194 µM) | 0.8 µg/mL (≈ 2.59 µM) | 0.8 µg/mL (≈ 2.59 µM) | 0.006 µg/mL (≈ 0.0194 µM)
11 | CN(C/C=C/C#CC(C)(C)C)Cc1cccc2ccc(F)cc12 | 0.4 µg/mL (≈ 1.29 µM) | 0.4 µg/mL (≈ 1.29 µM) | 12.5 µg/mL (≈ 40.4 µM) | 0.006 µg/mL (≈ 0.0194 µM) | 0.4 µg/mL (≈ 1.29 µM) | 3.13 µg/mL (≈ 10.1 µM) | 0.006 µg/mL (≈ 0.0194 µM)
12 | CN(C/C=C/C#CC(C)(C)C)Cc1cccc2cc(F)ccc12 | 1.56 µg/mL (≈ 5.04 µM) | 0.8 µg/mL (≈ 2.59 µM) | 25 µg/mL (≈ 80.8 µM) | 0.006 µg/mL (≈ 0.0194 µM) | 6.25 µg/mL (≈ 20.2 µM) | 6.25 µg/mL (≈ 20.2 µM) | 0.006 µg/mL (≈ 0.0194 µM)
13 | CN(C/C=C/C#CC(C)(C)C)Cc1cccc2ccccc12 [TERBINAFINE] | 0.8 µg/mL (≈ 2.75 µM) | 0.4 µg/mL (≈ 1.37 µM) | 25 µg/mL (≈ 85.8 µM) | 0.003 µg/mL (≈ 0.0103 µM) | 0.8 µg/mL (≈ 2.75 µM) | 6.25 µg/mL (≈ 21.4 µM) | 0.006 µg/mL (≈ 0.0206 µM)
14 | Cc1ccc2c(CN(C)C/C=C/C#CC(C)(C)C)cccc2c1 | 0.8 µg/mL (≈ 2.62 µM) | 0.4 µg/mL (≈ 1.31 µM) | 25 µg/mL (≈ 81.8 µM) | 0.01 µg/mL (≈ 0.0327 µM) | > 200 µg/mL | 12.5 µg/mL (≈ 40.9 µM) | 0.05 µg/mL (≈ 0.164 µM)
15 | CN(C/C=C/C#CC(C)(C)C)Cc1ccc(F)c2ccccc12 | 0.8 µg/mL (≈ 2.59 µM) | 0.4 µg/mL (≈ 1.29 µM) | 25 µg/mL (≈ 80.8 µM) | 0.01 µg/mL (≈ 0.0323 µM) | 3.13 µg/mL (≈ 10.1 µM) | 12.5 µg/mL (≈ 40.4 µM) | 0.01 µg/mL (≈ 0.0323 µM)
16 | Cc1ccc(CN(C)C/C=C/C#CC(C)(C)C)c2ccccc12 | 3.13 µg/mL (≈ 10.2 µM) | 0.8 µg/mL (≈ 2.62 µM) | 50 µg/mL (≈ 164 µM) | 0.02 µg/mL (≈ 0.0655 µM) | > 200 µg/mL | 25 µg/mL (≈ 81.8 µM) | 0.05 µg/mL (≈ 0.164 µM)
17 | CN(C/C=C/C#CC(C)(C)C)Cc1cccc2c(F)cc(F)cc12 | 0.1 µg/mL (≈ 0.305 µM) | 0.1 µg/mL (≈ 0.305 µM) | 1.56 µg/mL (≈ 4.76 µM) | 0.003 µg/mL (≈ 0.00916 µM) | 0.1 µg/mL (≈ 0.305 µM) | 0.8 µg/mL (≈ 2.44 µM) | 0.003 µg/mL (≈ 0.00916 µM)
18 | Cc1cccc2c(CN(C)C/C=C/C#CC(C)(C)C)cccc12 | 1.56 µg/mL (≈ 5.11 µM) | 0.4 µg/mL (≈ 1.31 µM) | 12.5 µg/mL (≈ 40.9 µM) | 0.006 µg/mL (≈ 0.0196 µM) | 0.8 µg/mL (≈ 2.62 µM) | 6.25 µg/mL (≈ 20.5 µM) | 0.02 µg/mL (≈ 0.0655 µM)
19 | CN(C/C=C/C#CC(C)(C)C)Cc1ccc(C#N)c2ccccc12 | 12.5 µg/mL (≈ 39.5 µM) | > 200 µg/mL | > 200 µg/mL | 0.2 µg/mL (≈ 0.632 µM) | > 200 µg/mL | > 200 µg/mL | 0.1 µg/mL (≈ 0.316 µM)
